How the values were obtained:
Kidney [1] = test: Biodistribution in NMRI mouse kidneys assessed per gram of tissue at 3.7 MBq/mL after 60 mins by gamma counter; type: ADME, organism-based; conditions: in vivo, 1 h
Outline: (§1)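 Male NMRI mice (30–40 g), anaesthetised by ip Hypnorm (0.1 ml), given 0.1 ml diluted tracer via tail vein (ethanol ≤10%, THF ≤0.02%). Killed by decapitation at 2 or 60 min pi, n = 4 per time point. Blood and organs dissected and weighed, radioactivity gamma-counted with background correction. Reported as % ID or % ID/g; total blood activity assumes blood mass 7% of body mass.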

Liver [2] = test: Biodistribution in NMRI mouse liver at 3.7 MBq/mL after 2 mins by gamma counter; type: ADME, organism-based; conditions: in vivo; outline: as §1
Liver [3] = test: Biodistribution in NMRI mouse liver assessed per gram of tissue at 3.7 MBq/mL after 2 mins by gamma counter; type: ADME, organism-based; conditions: in vivo; outline: as §1
Liver [4] = test: Biodistribution in NMRI mouse liver at 3.7 MBq/mL after 60 mins by gamma counter; type: ADME, organism-based; conditions: in vivo, 1 h; outline: as §1
Liver [5] = test: Biodistribution in NMRI mouse liver assessed per gram of tissue at 3.7 MBq/mL after 60 mins by gamma counter; type: ADME, organism-based; conditions: in vivo, 1 h; outline: as §1
Lung [6] = test: Biodistribution in NMRI mouse lungs at 3.7 MBq/mL after 2 mins by gamma counter; type: ADME, organism-based; conditions: in vivo; outline: as §1
Lung [7] = test: Biodistribution in NMRI mouse lungs assessed per gram of tissue at 3.7 MBq/mL after 2 mins by gamma counter; type: ADME, organism-based; conditions: in vivo; outline: as §1
Lung [8] = test: Biodistribution in NMRI mouse lungs at 3.7 MBq/mL after 60 mins by gamma counter; type: ADME, organism-based; conditions: in vivo, 1 h; outline: as §1
Lung [9] = test: Biodistribution in NMRI mouse lungs assessed per gram of tissue at 3.7 MBq/mL after 60 mins by gamma counter; type: ADME, organism-based; conditions: in vivo, 1 h; outline: as §1
Intestine = test: Biodistribution in NMRI mouse intestine at 3.7 MBq/mL after 2 mins by gamma counter; type: ADME, organism-based; conditions: in vivo; outline: as §1
Blood [10] = test: Biodistribution in NMRI mouse blood at 3.7 MBq/mL after 2 mins by gamma counter; type: ADME, organism-based; conditions: in vivo; outline: as §1
Blood [11] = test: Biodistribution in NMRI mouse blood assessed per gram of tissue at 3.7 MBq/mL after 2 mins by gamma counter; type: ADME, organism-based; conditions: in vivo; outline: as §1
Blood [12] = test: Biodistribution in NMRI mouse blood at 3.7 MBq/mL after 60 mins by gamma counter; type: ADME, organism-based; conditions: in vivo, 1 h; outline: as §1
Blood [13] = test: Biodistribution in NMRI mouse blood assessed per gram of tissue at 3.7 MBq/mL after 60 mins by gamma counter; type: ADME, organism-based; conditions: in vivo, 1 h; outline: as §1
[14] = Biodistribution in NMRI mouse cerebrum at 3.7 MBq/mL after 2 mins by gamma counter; type: ADME, organism-based; conditions: in vivo; outline: as §1
[15] = Biodistribution in NMRI mouse cerebrum assessed per gram of tissue at 3.7 MBq/mL after 2 mins by gamma counter; type: ADME, organism-based; conditions: in vivo; outline: as §1
[16] = Biodistribution in NMRI mouse cerebrum at 3.7 MBq/mL after 60 mins by gamma counter; type: ADME, organism-based; conditions: in vivo, 1 h; outline: as §1
[17] = Biodistribution in NMRI mouse cerebrum assessed per gram of tissue at 3.7 MBq/mL after 60 mins by gamma counter; type: ADME, organism-based; conditions: in vivo, 1 h; outline: as §1
Cerebellum [18] = test: Biodistribution in NMRI mouse cerebellum at 3.7 MBq/mL after 2 mins by gamma counter; type: ADME, organism-based; conditions: in vivo; outline: as §1
Cerebellum [19] = test: Biodistribution in NMRI mouse cerebellum assessed per gram of tissue at 3.7 MBq/mL after 2 mins by gamma counter; type: ADME, organism-based; conditions: in vivo; outline: as §1
Cerebellum [20] = test: Biodistribution in NMRI mouse cerebellum at 3.7 MBq/mL after 60 mins by gamma counter; type: ADME, organism-based; conditions: in vivo, 1 h; outline: as §1
Cerebellum [21] = test: Biodistribution in NMRI mouse cerebellum assessed per gram of tissue at 3.7 MBq/mL after 60 mins by gamma counter; type: ADME, organism-based; conditions: in vivo, 1 h; outline: as §1
[22] = Biodistribution in NMRI mouse liver/gallbladder at 3.7 MBq/mL after 2 mins by gamma counter; type: ADME, organism-based; conditions: in vivo; outline: as §1
[23] = Biodistribution in NMRI mouse liver/gallbladder at 3.7 MBq/mL after 60 mins by gamma counter; type: ADME, organism-based; conditions: in vivo, 1 h; outline: as §1
Kidney [24] = test: Biodistribution in NMRI mouse kidneys at 3.7 MBq/mL after 60 mins by gamma counter; type: ADME, organism-based; conditions: in vivo, 1 h; outline: as §1
Kidney [25] = test: Biodistribution in NMRI mouse kidneys assessed per gram of tissue at 3.7 MBq/mL after 2 mins by gamma counter; type: ADME, organism-based; conditions: in vivo; outline: as §1
Kidney [26] = test: Biodistribution in NMRI mouse kidneys at 3.7 MBq/mL after 2 mins by gamma counter; type: ADME, organism-based; conditions: in vivo; outline: as §1
[27] = Biodistribution in NMRI mouse urine at 3.7 MBq/mL after 60 mins by gamma counter; type: ADME, organism-based; conditions: in vivo, 1 h; outline: as §1
[28] = Biodistribution in NMRI mouse urine at 3.7 MBq/mL after 2 mins by gamma counter; type: ADME, organism-based; conditions: in vivo; outline: as §1
[29] = Partition coefficient, log P at pH 7.4; type: physicochemical; conditions: octanol/water

An Activity (Kidney [1]) of 8.2 % ID/g, an Activity (Liver [2]) of 21.8 %ID and an Activity (Liver [3]) of 10.2 % ID/g were found for `[18F]c1ccc(-c2nc3ccccc3s2)cc1` in this work. The Activity (Liver [4]) was 11.7 %ID, the Activity (Liver [5]) was 5.3 % ID/g and the Activity (Lung [6]) was 3.9 %ID. It also gave an Activity (Lung [7]) of 13.8 % ID/g, an Activity (Lung [8]) of 0.4 %ID and an Activity (Lung [9]) of 1.5 % ID/g. For the same compound, the Activity (Intestine) was 8.5 %ID, the Activity (Blood [10]) was 7.8 %ID and the Activity (Blood [11]) was 2.9 % ID/g. The Activity (Blood [12]) was 1.8 %ID, the Activity (Blood [13]) was 0.6 % ID/g and the Activity [14] was 1.03 %ID. For the same compound, the Activity [15] was 3.2 % ID/g, the Activity [16] was 0.07 %ID and the Activity [17] was 0.21 % ID/g. It also gave an Activity (Cerebellum [18]) of 0.33 %ID, an Activity (Cerebellum [19]) of 3.35 % ID/g and an Activity (Cerebellum [20]) of 0.02 %ID. The Activity (Cerebellum [21]) was 0.21 % ID/g, the Activity [22] was 30.3 %ID and the Activity [23] was 49.4 %ID. For the same compound, the Activity (Kidney [24]) was 5.9 %ID, the Activity (Kidney [25]) was 17.9 % ID/g and the Activity (Kidney [26]) was 11.4 %ID. It also gave an Activity [27] of 15.5 %ID, an Activity [28] of 0.6 %ID and a logD [29] of 2.86.
